In paper PMC3217170 (Biochimica et biophysica acta, 2011):
Blank lines part the entries; values can stand above or below the molecule they belong to.

Tests used:
CCKA receptor = CCKA receptor mediation of PKCθ T538 phosphorylation in pancreatic acini; format: cell-based, rat
PKCθ / RafC = assay: Co-IP association of PKCθ with RafC; format: cell-based, rat; settings: 2.5 min, 3 independent experiments; for association of PKCθ with RafC: CCK 10 nM or TPA 1 μM
PKCθ / MALT-1 = assay: Co-IP association of PKCθ with MALT-1; format: cell-based, rat; settings: CCK 10 nM or TPA 1 μM, data not shown
PKCθ / p85 PI3K = assay: Co-IP association of PKCθ with p85 PI3K; format: cell-based, rat
Procedure, shortened: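 Rat acini stimulated with CCK 10 nM or TPA 1 μM, then lysed in CelLytic buffer with vanadate, PMSF and protease inhibitors. Lysate (750 μg/ml) incubated overnight at 4 °C with 4 μg antibody and protein G-agarose. Immunoprecipitates washed with PBS, then analysed by SDS-PAGE and Western blotting.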

[1] = system: PKCθ (pT538) in pancreatic acini; assay: PKCθ T538 phosphorylation in rat pancreatic acini; format: cell-based; settings: for tmax of pT538 PKCθ phosphorylation / pT538 PKCθ phosphorylation, maximum at about 1 min / pT538 PKCθ phosphorylation at 30 min: time course; for tmax of pT538 PKCθ phosphorylation / pT538 PKCθ phosphorylation, maximum at about 1 min / pT538 PKCθ phosphorylation at 30 min / stimulation of PKCθ phosphorylation (pT538), secretagogues: 5 independent experiments; for stimulation of PKCθ phosphorylation (pT538), secretagogues: isolated rat pancreatic acini, 5 minutes, Western blot
PKD (pS744/748) = assay: PKD phosphorylation stimulated by CCK or TPA; format: cell-based, rat; settings: no inhibitor, p<0.05
Procedure, shortened: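 Collagenase-dispersed rat acini preincubated 3 h ± 20 μM PKCθ pseudosubstrate, then CCK (10 nM, 2.5 min) or TPA (1 μM, 5 min), and lysed. Equal protein Western-blotted for pY311 PKCδ, pS744/748 PKD, pS338 RafC or pY416 Src, with total PKCθ and α/β tubulin as loading controls. Bands quantified by densitometry in the linear range. ≥3 experiments; mean±SEM; paired t-test.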

PKCθ / Lyn = assay: Co-IP association of PKCθ with Lyn; format: cell-based, rat; settings: 2.5 min, 3 independent experiments; for association of PKCθ with Lyn: CCK 10 nM or TPA 1 μM
PKCθ / tubulin = assay: Co-IP association of PKCθ with tubulin; format: cell-based, rat
Procedure, shortened: (§1)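 Rat pancreatic acini are dispersed by collagenase and preincubated 2 hrs at 37 °C in HEPES (pH 7.45) incubation solution, then left unstimulated or given CCK (10 nM) or TPA (1 μM). Cells are lysed in CelLytic buffer with vanadate, PMSF and protease inhibitors. Lysate (750 μg/ml) is immunoprecipitated overnight at 4 °C with 4 μg anti-PKCθ plus protein G-agarose, PBS-washed, then analysed by SDS-PAGE/Western blot; ≥3 experiments.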

PKCθ / Cbl = assay: Co-IP association of PKCθ with Cbl; format: cell-based, rat; settings: CCK 10 nM or TPA 1 μM, data not shown
PKCθ / RafA = assay: Co-IP association of PKCθ with RafA; format: cell-based, rat; settings: 2.5 min, 3 independent experiments; for association of PKCθ with RafA: CCK 10 nM or TPA 1 μM
PKCθ / 14-3-3γ = assay: Co-IP association of PKCθ with 14-3-3γ; format: cell-based, rat; settings: CCK 10 nM or TPA 1 μM, data not shown
PKCθ [2] = assay: PKCθ translocation to membranes; format: cell-based, rat; settings: p<0.05, mean±S.E., 5 independent experiments
Procedure, shortened: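 Acini stimulated with CCK for 1 min or TPA for 5 min, then homogenized in Tris pH 7.5 buffer with EGTA/EDTA, vanadate, PMSF and protease inhibitors. The cleared supernatant was spun at 60,000×g for 30 min at 4 °C. The membrane pellet was washed, solubilized in Triton/deoxycholate buffer, sonicated and spun at 10,000×g. Western blot used anti-PKCθ; calpain and E-cadherin served as fraction markers. Results given as % control; 5 experiments.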

PKCθ / Akt = assay: Co-IP association of PKCθ with Akt; format: cell-based, rat; settings: CCK 10 nM or TPA 1 μM, 2.5 min, 3 independent experiments
pT538 PKCθ = assay: PKCθ immunofluorescence-cytochemistry; format: cell-based, rat; settings: TPA 1 μM or CCK 10 nM, 10 minutes; 4 independent experiments
Procedure, shortened: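 Acini left untreated or given TPA 1 μM or CCK 10 nM for 10 min, then washed, fixed, permeabilized and cytocentrifuged onto poly-L-lysine slides. Labelled overnight at 4 °C with rabbit anti-pT538 PKCθ and mouse anti-E-cadherin (1:500), detected with Alexa 488/555 secondaries, nuclei stained with DAPI. Isotype-matched primary as negative control; 4 experiments.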

PKCθ / RafB = assay: Co-IP association of PKCθ with RafB; format: cell-based, rat
Procedure, shortened: as §1

[3] = system: pancreatic acini (amylase secretion); assay: Amylase release from pancreatic acini; format: cell-based, rat; settings: 15 minutes, basal 1.7±0.2, mean±S.E., 6 experiments
Procedure, shortened: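 Rat pancreatic acini from collagenase digestion; 2 h preincubation ± 20 μM PKCθ pseudosubstrate in HEPES-buffered (pH 7.45) standard incubation solution, then 15 min with secretagogue. Medium amylase measured with Phadebas reagent and expressed as % of total cellular amylase released during incubation. Means±S.E.; paired Student's t-test.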

PKCδ [4] = settings: pancreatic acinar cells, cited from earlier work
CrKII = settings: pancreatic acinar cells; ref [66]; cited from earlier work
PYK2/CAKβ = settings: pancreatic acinar cells; ref [17]; cited from earlier work
Lyn = settings: pancreatic acinar cells; ref [64]; cited from earlier work
PI-3 kinase = settings: pancreatic acinar cells; ref [67]; cited from earlier work
PKCmu (PKD1) = settings: pancreatic acinar cells; no reference printed at this sentence; cited from earlier work
phospholipase D = settings: pancreatic acinar cells; ref [67]; cited from earlier work
PKCθ (T538) = settings: ref [61]; cited from earlier work
PKCθ [5] = settings: ref [62]; cited from earlier work
CCKB receptors = assay: CCKB receptor mediation of PKCθ T538 phosphorylation in pancreatic acini; format: cell-based, rat; settings: 1 min, isolated acini, Western blot
PKCθ [6] = settings: ref [56]; cited from earlier work
PKCδ [7] = settings: ref [60]; cited from earlier work

- inhibition of CCK-stimulated PKCθ phosphorylation, CCKA receptor antagonists (CCKA receptor; preincubated 5 min, then CCK 10 nM for 1 min): completely inhibited
Molecule: O=C(O)Cn1c(C(=O)Nc2nc(-c3ccccc3Cl)cs2)cc2ccccc21 [SR27897, 1-[[2-(4-(2-chlorophenyl)-thiazol-2-yl)aminocarbonyl]indolyl]acetic acid]

Molecule: CCCCCCCCCCCCCC(=O)O[C@@H]1[C@@H](C)[C@@]2(O)[C@@H](C=C(CO)C[C@]3(O)C(=O)C(C)=C[C@@H]23)[C@H]2C(C)(C)[C@]12OC(C)=O [TPA, 12-O-tetradecanoylphobol-13-acetate]
- association of PKCθ with RafC (PKCθ / RafC): increase in the association
- association of PKCθ with MALT-1 (PKCθ / MALT-1): but not with MALT-1, Bcl-10, 14-3-3γ or Cbl
- association of PKCθ with p85 PI3K (PKCθ / p85 PI3K): but not an association with p85 PI3K
- tmax of pT538 PKCθ phosphorylation [1]: 1.60±0.06 min
- pT538 PKCθ phosphorylation, maximum at about 1 min ([1]; mean±S.E.): 188±13 % of control
- pT538 PKCθ phosphorylation at 30 min ([1]; mean±S.E.): 171±23 % of control
- phosphorylation of PKD stimulated by TPA (PKD (pS744/748); TPA 1 μM, 5 min): 19.1±3.0 folds over control
- association of PKCθ with Lyn (PKCθ / Lyn): increase in the association
- association of PKCθ with tubulin (PKCθ / tubulin): but not an association with p85 PI3K, PKD1, RafB, Bcl-10, Cbl, MALT-1, tubulin
- association of PKCθ with Cbl (PKCθ / Cbl): but not with MALT-1, Bcl-10, 14-3-3γ or Cbl
- association of PKCθ with RafA (PKCθ / RafA): increase in the association
- association of PKCθ with 14-3-3γ (PKCθ / 14-3-3γ): but not with MALT-1, Bcl-10, 14-3-3γ or Cbl
- membrane associated PKCθ (PKCθ [2]; TPA, 5 min incubation): 189±59 % of control
- association of PKCθ with Akt (PKCθ / Akt): increase in the association
- phosphoT538 PKCθ in the membrane (immunofluorescence) (pT538 PKCθ): increased in the membrane in both cases (Panel B and C, Fig. 6, respectively), with the increase caused by TPA more prominent
- association of PKCθ with RafB (PKCθ / RafB): but not an association with p85 PI3K, PKD1, RafB

Molecule: C[N+](C)(C)CCOC(N)=O [carbachol]
- stimulation of PKCθ phosphorylation (pT538), secretagogues [1]: stimulated a significant increase
- Amylase secretion (% total), −PKCθ inhibitor ([3]; Carbachol 1 μM): 6.8±0.7 % total
- Amylase secretion (% total), −PKCθ inhibitor ([3]; Carbachol 1 mM): 6.2±0.7 % total

- EC50 ([1]; read-out: half-maximal effect (EC50), T538 PKCθ phosphorylation, dose-response, 1 minute, 4–5 independent experiments, GraphPad 5.0): 0.174 ± 0.008 nM
- Amylase secretion (% total), −PKCθ inhibitor ([3]; CCK 0.03 nM): 5.1±0.8 % total
- Amylase secretion (% total), −PKCθ inhibitor ([3]; CCK 0.1 nM): 7.1±0.6 % total
- Amylase secretion (% total), −PKCθ inhibitor ([3]; CCK 100 nM): 4.5±0.4 % total
- CCK stimulation of PKCθ activation mediated by the high affinity state CCKA receptor (CCKA receptor; from CCK-JMV versus CCK maximal effect): 30%
Molecule: COOH-terminal octapeptide of cholecystokinin [CCK]
- association of PKCθ with RafC (PKCθ / RafC): increase in the association
- direct association of PKCθ with RafC at low CCK concentration or with CCK-JMV (PKCθ / RafC; CCK 0.1–1–10 nM or CCK-JMV): observed also at low CCK concentration
- association of PKCθ with MALT-1 (PKCθ / MALT-1): but not with MALT-1, Bcl-10, 14-3-3γ or Cbl
- association of PKCθ with p85 PI3K (PKCθ / p85 PI3K): but not an association with p85 PI3K
- CCK concentration required to fully activate PKCδ (PKCδ [4]; no reference printed at this sentence): 100 nM
- CCKA receptor state mediating PKCδ activation (PKCδ [4]; ref [14]): mediated only through activation of the low affinity CCKA receptor state
- CCKA receptor state mediating CrKII phosphorylation (CrKII): mediated only through activation of the low affinity CCKA receptor state
- share of maximal PYK2/CAKβ activation due to high affinity CCKA receptor state (PYK2/CAKβ): 20%
- maximal stimulation of T538 phosphorylation of PKCθ ([1]; 10 nM, 1 minute, 4–5 independent experiments, mean±S.E.): 239±25 % of control
- concentration of maximal effect, T538 PKCθ phosphorylation ([1]; dose-response, 1 minute): 10 nM
- stimulation of PKCθ phosphorylation (pT538), secretagogues [1]: stimulated a significant increase
- lowest concentration with detectable T538 PKCθ phosphorylation ([1]; pancreatic acinar cells): 0.1 nM
- tmax of pT538 PKCθ phosphorylation [1]: 0.78±0.08 min
- pT538 PKCθ phosphorylation, maximum at about 1 min ([1]; mean±S.E.): 197±19 % of control
- pT538 PKCθ phosphorylation at 30 min ([1]; mean±S.E.): 145±11 % of control
- phosphorylation of PKD stimulated by CCK (PKD (pS744/748); CCK 10 nM, 2.5 min): 19.4±3.69 folds over control
- association of PKCθ with Lyn (PKCθ / Lyn): increase in the association
- direct association of PKCθ with Lyn at low CCK concentration or with CCK-JMV (PKCθ / Lyn; CCK 0.1–1–10 nM or CCK-JMV): observed also at low CCK concentration
- association of PKCθ with tubulin (PKCθ / tubulin): but not an association with p85 PI3K, PKD1, RafB, Bcl-10, Cbl, MALT-1, tubulin
- association of PKCθ with Cbl (PKCθ / Cbl): but not with MALT-1, Bcl-10, 14-3-3γ or Cbl
- association of PKCθ with RafA (PKCθ / RafA): increase in the association
- direct association of PKCθ with RafA at low CCK concentration or with CCK-JMV (PKCθ / RafA; CCK 0.1–1–10 nM or CCK-JMV): observed also at low CCK concentration
- association of PKCθ with 14-3-3γ (PKCθ / 14-3-3γ): but not with MALT-1, Bcl-10, 14-3-3γ or Cbl
- share of Lyn activation due to high affinity CCKA receptor state (Lyn): 60%
- membrane associated PKCθ (PKCθ [2]; CCK, 1 min incubation): 216±34 % of control
- CCKA receptor state mediating PI-3 kinase activation (PI-3 kinase): mediated entirely by the activation of the high affinity receptor state
- CCK concentration for maximal PKCmu (PKD1) activation (PKCmu (PKD1)): 10 nM
- CCKA receptor state mediating phospholipase D activation (phospholipase D): mediated entirely by the activation of the high affinity receptor state
- association of PKCθ with Akt (PKCθ / Akt): increase in the association
- phosphoT538 PKCθ in the membrane (immunofluorescence) (pT538 PKCθ): increased in the membrane
- association of PKCθ with RafB (PKCθ / RafB): but not an association with p85 PI3K, PKD1, RafB

Molecule: EGF: Epidermal growth factor
- T538 PKCθ phosphorylation in A431 cells (PKCθ (T538)): increases T538 PKCθ phosphorylation

Molecule: IGF: insulin-like growth factor 1
- PKCθ catalytic activity in rhabdomyosarcoma cell line (PKCθ [5]): increases PKCθ catalytic activity

Molecule: bombesin
- stimulation of PKCθ phosphorylation (pT538), secretagogues [1]: stimulated a significant increase

Molecule: gastrin
- pT538 PKCθ phosphorylation by gastrin (CCKB receptors): did not produce any increase

Molecule: insulin: known pancreatic growth factor
- PKCθ activation in myocytes (PKCθ [6]): able to increase PKCθ activation

Molecule: secretin: gastrointestinal hormone that causes an increase in the cAMP
- stimulation of PKCθ phosphorylation (pT538), secretagogues [1]: Neither

- Amylase secretion (% total), −PKCθ inhibitor ([3]; VIP 10 nM): 3.4±0.6 % total
Molecule: vasoactive intestinal peptide [VIP]
- stimulation of PKCθ phosphorylation (pT538), secretagogues [1]: Neither
- PKCδ activation in cortical astrocytes (PKCδ [7]): activates PKCδ
